This is an account of results in ChEMBL document CHEMBL1156574, “Synthesis and biological properties of benzothiazole, benzoxazole, and chromen-4-one analogues of the potent antitumor agent 2-(3,4-dimethoxyphenyl)-5-fluorobenzothiazole (PMX 610, NSC 721648)” (J Med Chem, 2008).

Assay [1] has as its system MCF7. Put plainly: Antiproliferative activity against estrogen receptor positive human MCF7 cells after 72 hrs by MTT assay. It counts as functional. The following applies: MCF7, 72 h. An outline of the steps:
(§1)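 Growth inhibition was tested in triplicate in breast lines MCF-7 (ER +ve) and MDA 468 (ER −ve). Values are means of three independent experiments, reported as GI50.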
A general note: Formazan colour is commonly taken as a measure of viable cells.

Assay [2] can be described thus: Antiproliferative activity against estrogen receptor deficient human MDA468 cells after 72 hrs by MTT assay. It counts as functional. As to conditions: MDA-MB-468, 72 h. An outline of the steps: as §1
The subject of assay [3] is MDA-MB-468. Put plainly: Induction of apoptosis in estrogen receptor deficient human MDA468 cells assessed as accumulation at preG1 phase at 1 uM after 24 hrs by flow cytometry. It counts as functional, cell-based. An outline of the steps:
(§2)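 MDA 468 breast cells were left untreated or exposed for 24–72 h. Cellular DNA content was measured by flow cytometry, with 10 000 events per sample. Percentages in pre-G1, G1, S and G2/M were taken from the DNA histograms and compared with the nontreated control. Independent analyses were run ≥3 times.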
For orientation: Flow cytometry measures light scatter and fluorescence of single cells or particles in a stream.

The nature of assay [4]: Cell cycle arrest in estrogen receptor deficient human MDA468 cells assessed as accumulation at S phase at 1 uM after 24 hrs by flow cytometry. It counts as functional, cell-based. The following applies: MDA-MB-468. An outline of the steps:
as §2

Assay [5] can be described thus: Cell cycle arrest in estrogen receptor deficient human MDA468 cells assessed as accumulation at G2/M phase at 1 uM after 24 hrs by flow cytometry. It counts as functional, cell-based. As to conditions: MDA-MB-468. The procedure, abridged:
as §2

Assay [6] is described as follows: Cell cycle arrest in estrogen receptor deficient human MDA468 cells assessed as accumulation at G2/M phase at 0.1 uM after 24 hrs by flow cytometry. It counts as functional, cell-based. The following applies: MDA-MB-468. The procedure, abridged:
as §2

A short description of assay [7]: Cell cycle arrest in estrogen receptor deficient human MDA468 cells assessed as accumulation at G2/M phase at 0.1 uM after 72 hrs by flow cytometry. It counts as functional, cell-based. As to conditions: MDA-MB-468. The procedure, abridged: as §2
Assay [8] relates to MCF7. Put plainly: Antiproliferative activity against human estrogen receptor positive MCF7 cells after 72 hrs by MTT assay in presence of aryl hydrocarbon receptor antagonist alpha-naphthoflavone. It counts as functional. The following applies: MCF7, 72 h.
Assay [9] has as its target T1, Aryl hydrocarbon receptor (Rattus norvegicus, UniProt P41738).
T1 sequence (P41738 whole entry): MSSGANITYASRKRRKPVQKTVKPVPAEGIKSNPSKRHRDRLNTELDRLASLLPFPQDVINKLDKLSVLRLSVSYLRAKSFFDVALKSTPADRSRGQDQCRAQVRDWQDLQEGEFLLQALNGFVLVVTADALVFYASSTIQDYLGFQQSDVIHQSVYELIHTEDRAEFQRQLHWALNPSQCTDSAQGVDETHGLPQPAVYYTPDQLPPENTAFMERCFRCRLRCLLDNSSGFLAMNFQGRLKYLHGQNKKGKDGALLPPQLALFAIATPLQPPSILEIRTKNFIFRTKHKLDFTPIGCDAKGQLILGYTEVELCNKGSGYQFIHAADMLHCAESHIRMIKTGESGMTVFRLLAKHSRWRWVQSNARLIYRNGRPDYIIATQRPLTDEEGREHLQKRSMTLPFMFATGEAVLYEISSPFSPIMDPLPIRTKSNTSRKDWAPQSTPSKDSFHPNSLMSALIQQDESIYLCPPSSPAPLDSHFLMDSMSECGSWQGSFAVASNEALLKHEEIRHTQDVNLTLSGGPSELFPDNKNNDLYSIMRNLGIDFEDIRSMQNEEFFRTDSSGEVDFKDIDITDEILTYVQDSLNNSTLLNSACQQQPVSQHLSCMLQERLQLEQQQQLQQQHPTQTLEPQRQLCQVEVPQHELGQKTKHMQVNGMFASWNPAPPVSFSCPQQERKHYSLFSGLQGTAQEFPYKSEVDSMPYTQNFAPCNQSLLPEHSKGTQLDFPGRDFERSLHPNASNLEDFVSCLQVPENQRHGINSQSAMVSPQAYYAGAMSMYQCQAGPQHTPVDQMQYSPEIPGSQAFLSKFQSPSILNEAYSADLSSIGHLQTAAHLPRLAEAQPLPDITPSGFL
Put plainly: Displacement of [3H]tetrachlorodibenzo-p-dioxin from aryl hydrocarbon receptor in CRL:WI rat liver cytosol. The procedure, abridged: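 Aryl hydrocarbon receptor binding was measured in CRL:WI rat liver cytosol by displacement of [3H]tetrachlorodibenzo-p-dioxin. IC50 was determined, and Ki was also reported.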
(Loss of bound radioactivity is the signal in a displacement assay; it reports binding, not function.)

A short description of assay [10]: Antiproliferative activity against estrogen receptor deficient human MDA468 cells after 72 hrs by MTT assay in presence of aryl hydrocarbon receptor antagonist alpha-naphthoflavone. It counts as functional. As to conditions: MDA-MB-468, 72 h.
The nature of assay [11]: Cell cycle arrest in estrogen receptor deficient human MDA468 cells assessed as accumulation at G2/M phase at 0.1 uM after 48 hrs by flow cytometry. It counts as functional, cell-based. As to conditions: MDA-MB-468. An outline of the steps: as §2

The structures appear in SMILES notation. Calls of active or inactive are those of the source. The rule behind the calls is not given here. Where only a bound is given, the exact number is not on record here.

For orientation: GI50 means the concentration that inhibits growth by half. One may read the IC50 as the point on the concentration scale where inhibition reaches its midpoint. The Ki is the equilibrium dissociation constant of an inhibitor or competing ligand from its target.

Turning to `Oc1ccc(-c2nc3ccc(Br)cc3s2)cc1`, the GI50 in assay [1] stood at 4.16 µM; in assay [2], 0.28 µM.
Taken in the same sequence, the figures for `COc1cc(OC)cc(-c2nc3cc(F)ccc3o2)c1` were 45.4 µM and 0.79 µM.
For `CCOc1ccc2nc(-c3ccc(O)cc3)sc2c1`, in that order: more than 100 µM and more than 100 µM.
With `CCc1ccc2nc(-c3ccc(O)cc3)sc2c1`, the 50% growth inhibitory concentration (GI50) in assay [1] and in assay [2] was more than 100 µM in each case.
Take `CS(=O)(=O)c1ccc2nc(-c3ccc(O)cc3)sc2c1`: the values for the GI50 in assay [1] and in assay [2] were 62.3 µM and 42.2 µM, respectively.
Taken in the same sequence, the figures for `COc1cc(-c2nc3ccc(F)cc3o2)cc(OC)c1OC` were 1.09 µM and 0.037 µM.
Taken in the same sequence, the figures for `COc1ccc(-c2nc3cc(F)ccc3o2)cc1` were 22.7 µM and 0.76 µM.
For `COc1cccc(-c2nc3cc(F)ccc3o2)c1`, in that order: 39.5 µM and 0.87 µM.
Consider `COc1ccc2nc(-c3ccc(O)cc3)sc2c1`, for which the values for the GI50 in assay [1] and in assay [2] were 45.8 µM and 9.67 µM, respectively.
With `COc1ccc(-c2cc(=O)c3cc(F)ccc3o2)cc1OC`, the 50% growth inhibitory concentration (GI50) in assay [1] is 83.4 µM; in [2] it was 20.6 µM.
Taken in the same sequence, the figures for `COc1ccc(-c2nc3cc(F)ccc3o2)c(OC)c1` were 2.16 µM and 0.54 µM.
For `COc1cccc(OC)c1-c1nc2ccc(F)cc2o1`, in that order: 90.7 µM and 98.6 µM.
Consider `COc1ccc(-c2nc3cc(F)ccc3o2)cc1OC`, for which the outcome in assay [3], in assay [4] and in assay [5] was Active. In addition, the GI50 in assay [1] was 0.83 µM; in assay [2] it was 0.33 µM. For the same molecule, the outcome in assay [6] was inactive.
Take `Oc1ccc(-c2nc3ccc(Cl)cc3s2)cc1`: the GI50 in assay [1] came out at 26.5 µM; in assay [2], 0.28 µM.
For `Fc1ccc2nc(-c3ccc4c(c3)OCO4)oc2c1`, in that order: 19.2 µM and 6.77 µM.
`COc1ccc(-c2nc3cc(F)ccc3[nH]2)cc1OC`: the outcome in [4] and in assay [6] was inactive. The results for the GI50 in [1] and in assay [2] were 85.7 µM and 94.4 µM, respectively.
With `COc1cc(-c2nc3cc(F)ccc3o2)cc(OC)c1OC`, the GI50 in assay [1] worked out at 16 µM; in assay [2], 2.58 µM.
Turning to `Oc1cccc(-c2nc3cc(F)ccc3s2)c1`, the GI50 is 0.57 µM in [1] and 0.2 µM in assay [2].
For `COc1ccc(-c2nc3ccc(F)cc3o2)c(OC)c1`, in that order: 69.9 µM and 3.29 µM.
Taken in the same sequence, the figures for `COc1ccc(-c2nc3ccc(F)cc3o2)cc1` were 41 µM and 9.55 µM.
For `Oc1ccc(-c2nc3cc(C(F)(F)F)ccc3s2)cc1`, in that order: 13.8 µM and 0.1 µM.
As to `COc1ccc(-c2nc3cc(F)ccc3s2)cc1OC`, the outcome in assay [7], in [6] and in [11] was Active. For the same molecule, the GI50 is 0.514 µM in assay [8], less than 0.0001 µM in [1], less than 0.0001 µM in [2] and 0.27 µM in assay [10]. This molecule yielded an IC50 in [9] of 0.025 µM. This molecule also yielded a Ki in assay [9] of 0.0068 µM.
Turning to `Fc1ccc2oc(-c3ccc4c(c3)OCO4)nc2c1`, the concentration for 50% growth inhibition (GI50) in assay [1] was 61.4 µM; in [2], 14.5 µM.
Taken in the same sequence, the figures for `COc1cccc(OC)c1-c1nc2cc(F)ccc2o1` were 58.1 µM and 22 µM.
Consider `Oc1ccc(-c2nc3cc(F)ccc3s2)cc1`, for which the concentration for 50% growth inhibition (GI50) is 0.4 µM in [1] and 0.21 µM in assay [2].
For `COc1ccc(-c2nc3ccc(F)cc3o2)cc1OC`, in that order: 3.53 µM and 0.017 µM.
For `COc1cc(OC)cc(-c2nc3ccc(F)cc3o2)c1`, in that order: 3.72 µM and 0.46 µM.
Taken in the same sequence, the figures for `Oc1ccc(-c2nc3ccc(F)cc3s2)cc1` were 54 µM and 0.5 µM.
With `COc1ccccc1-c1nc2ccc(F)cc2o1`, the GI50 in [1] came out at 0.82 µM; in assay [2], 1.19 µM.
With `COc1ccc(-c2cc(=O)c3ccc(F)cc3o2)cc1OC`, the values for the GI50 in assay [1] and in [2] were 27.9 µM and 0.45 µM, respectively.
For `COc1ccccc1-c1nc2cc(F)ccc2o1`, in that order: 0.36 µM and 0.27 µM.
For `COc1cccc(-c2nc3ccc(F)cc3o2)c1`, in that order: 35.1 µM and 2.02 µM.
